# Assay results from ChEMBL document CHEMBL4265871, “Novel alkylated azoles as potent antifungals” (Eur J Med Chem, 2017).
# Experiments:
# [1] = system: Candida albicans; test: Antifungal activity against Candida albicans ATCC 10231 incubated for 48 hrs by modified CLSI M27-A3 protocol based method; assay type: functional; conditions: ATCC 10231, 48 h
# Method in brief: (§1)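 For C. albicans ATCC 10231, C. krusei ATCC 6258 and C. parapsilosis ATCC 22019, MIC-0 was read, meaning complete growth inhibition. For azole controls, MIC-2 (50% growth inhibition) was reported instead. Caspofungin and voriconazole were tested here; other controls came from earlier work.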
# [2] = system: Candida albicans; test: Antifungal activity against Candida albicans ATCC 64124 incubated for 48 hrs by modified CLSI M27-A3 protocol based method; assay type: functional; conditions: ATCC 64124, 48 h
# [3] = system: Candida albicans; test: Antifungal activity against ITC and FLC-susceptible Candida albicans ATCC MYA-2876 incubated for 48 hrs by modified CLSI M27-A3 protocol based method; assay type: functional; conditions: ATCC MYA-2876, 48 h
# Method in brief: (§2)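 Because these Candida strains show trailing growth, MIC-2 was read, meaning 50% growth inhibition. Caspofungin and voriconazole were tested here; other controls came from earlier work.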
# [4] = system: Candida albicans; test: Antifungal activity against ITC and FLC-resistant Candida albicans ATCC MYA-90819 incubated for 48 hrs by modified CLSI M27-A3 protocol based method; assay type: functional; conditions: ATCC MYA-90819, 48 h
# [5] = system: Candida albicans; test: Antifungal activity against ITC and FLC-susceptible Candida albicans ATCC MYA-2310 incubated for 48 hrs by modified CLSI M27-A3 protocol based method; assay type: functional; conditions: ATCC MYA-2310, 48 h
# [6] = system: Candida albicans; test: Antifungal activity against ITC and FLC-resistant Candida albicans ATCC 1237 incubated for 48 hrs by modified CLSI M27-A3 protocol based method; assay type: functional; conditions: ATCC 1237, 48 h; method in brief: as §2
# [7] = system: Candida albicans; test: Antifungal activity against ITC and FLC-resistant Candida albicans ATCC MYA-1003 incubated for 48 hrs by modified CLSI M27-A3 protocol based method; assay type: functional; conditions: ATCC MYA-1003, 48 h; method in brief: as §2
# [8] = system: Nakaseomyces glabratus; test: Antifungal activity against Candida glabrata ATCC 2001 incubated for 48 hrs by modified CLSI M27-A3 protocol based method; assay type: functional; conditions: ATCC 2001, 48 h
# [9] = system: Pichia kudriavzevii; test: Antifungal activity against Candida krusei ATCC 6258 incubated for 48 hrs by modified CLSI M27-A3 protocol based method; assay type: functional; conditions: ATCC 6258, 48 h; method in brief: as §1
# [10] = system: Candida parapsilosis; test: Antifungal activity against Candida parapsilosis ATCC 22019 incubated for 48 hrs by modified CLSI M27-A3 protocol based method; assay type: functional; conditions: Lodderomyces parapsilosis, ATCC 22019, 48 h; method in brief: as §1
# [11] = system: Aspergillus flavus; test: Antifungal activity against Aspergillus flavus ATCC MYA-3631 incubated for 48 hrs by CLSI M38-A2 protocol based method; assay type: functional; conditions: ATCC MYA-3631, 48 h
# [12] = system: Aspergillus nidulans; test: Antifungal activity against Aspergillus nidulans ATCC 38163 incubated for 48 hrs by CLSI M38-A2 protocol based method; assay type: functional; conditions: ATCC 38163, 48 h
# [13] = system: Aspergillus terreus; test: Antifungal activity against Aspergillus terreus ATCC MYA-3633 incubated for 48 hrs by CLSI M38-A2 protocol based method; assay type: functional; conditions: ATCC MYA-3633, 48 h
# [14] = Toxicity in human A549 cells assessed as reduction in cell viability incubated for 24 hrs by resazurin dye based assay
# Method in brief: (§3)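 Toxicity tested in the nucleated lines A549 and BEAS-2B to give EC50 values. Selectivity index is EC50 against the mammalian line divided by the MIC against a given fungal strain.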
# [15] = Toxicity in human BEAS2B cells assessed as reduction in cell viability incubated for 24 hrs by resazurin dye based assay; conditions: BEAS-2B cells; method in brief: as §3
# [16] = Selectivity index, ratio of EC50 for toxicity in human BEAS2B cells to MIC50 for antifungal activity against Candida albicans ATCC 64124; assay type: cell-based; conditions: BEAS-2B cells, read-out: Selectivity Index
# Method in brief: (§4)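 Selectivity index is the EC50 against the mammalian line (A549 or BEAS-2B) divided by the MIC against the given fungal strain.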
# [17] = Selectivity index, ratio of EC50 for toxicity in human A549 cells to MIC50 for antifungal activity against Candida albicans ATCC 64124; assay type: cell-based; conditions: read-out: Selectivity Index; method in brief: as §4
# [18] = Selectivity index, ratio of EC50 for toxicity in human A549 cells to MIC50 for antifungal activity against ITC and FLC-susceptible Candida albicans ATCC MYA-2876; assay type: cell-based; conditions: read-out: Selectivity Index; method in brief: as §4
# [19] = Selectivity index, ratio of EC50 for toxicity in human BEAS2B cells to MIC50 for antifungal activity against ITC and FLC-susceptible Candida albicans ATCC MYA-2876; assay type: cell-based; conditions: BEAS-2B cells, read-out: Selectivity Index
# Method in brief: (§5)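 Ratio of the compound's EC50 against BEAS-2B cells to its MIC against the named C. albicans strain. […] For C. albicans strains other than ATCC 10231, trailing growth meant MIC-2 was taken, meaning 50% growth inhibition.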
# [20] = Selectivity index, ratio of EC50 for toxicity in human A549 cells to MIC50 for antifungal activity against ITC and FLC-resistant Candida albicans ATCC MYA-90819; assay type: cell-based; conditions: read-out: Selectivity Index; method in brief: as §4
# [21] = Selectivity index, ratio of EC50 for toxicity in human BEAS2B cells to MIC50 for antifungal activity against ITC and FLC-resistant Candida albicans ATCC MYA-90819; assay type: cell-based; conditions: BEAS-2B cells, read-out: Selectivity Index; method in brief: as §5
# [22] = Selectivity index, ratio of EC50 for toxicity in human A549 cells to MIC50 for antifungal activity against ITC and FLC-susceptible Candida albicans ATCC MYA-2310; assay type: cell-based; conditions: read-out: Selectivity Index; method in brief: as §4
# [23] = Selectivity index, ratio of EC50 for toxicity in human BEAS2B cells to MIC50 for antifungal activity against ITC and FLC-susceptible Candida albicans ATCC MYA-2310; assay type: cell-based; conditions: BEAS-2B cells, read-out: Selectivity Index; method in brief: as §5
# [24] = Selectivity index, ratio of EC50 for toxicity in human A549 cells to MIC50 for antifungal activity against ITC and FLC-resistant Candida albicans ATCC 1237; assay type: cell-based; conditions: read-out: Selectivity Index; method in brief: as §4
# [25] = Selectivity index, ratio of EC50 for toxicity in human BEAS2B cells to MIC50 for antifungal activity against ITC and FLC-resistant Candida albicans ATCC 1237; assay type: cell-based; conditions: BEAS-2B cells, read-out: Selectivity Index; method in brief: as §4
# [26] = Selectivity index, ratio of EC50 for toxicity in human A549 cells to MIC50 for antifungal activity against ITC and FLC-resistant Candida albicans ATCC MYA-1003; assay type: cell-based; conditions: read-out: Selectivity Index; method in brief: as §4
# [27] = Selectivity index, ratio of EC50 for toxicity in human BEAS2B cells to MIC50 for antifungal activity against ITC and FLC-resistant Candida albicans ATCC MYA-1003; assay type: cell-based; conditions: BEAS-2B cells, read-out: Selectivity Index; method in brief: as §4
# [28] = Selectivity index, ratio of EC50 for toxicity in human A549 cells to MIC50 for antifungal activity against Candida glabrata ATCC 2001; assay type: cell-based; conditions: read-out: Selectivity Index; method in brief: as §4
# [29] = Selectivity index, ratio of EC50 for toxicity in human BEAS2B cells to MIC50 for antifungal activity against Candida glabrata ATCC 2001; assay type: cell-based; conditions: BEAS-2B cells, read-out: Selectivity Index; method in brief: as §4
# [30] = Selectivity index, ratio of EC50 for toxicity in human A549 cells to MIC50 for antifungal activity against Candida albicans ATCC 10231; assay type: cell-based; conditions: read-out: Selectivity Index; method in brief: as §4
# [31] = Selectivity index, ratio of EC50 for toxicity in human BEAS2B cells to MIC50 for antifungal activity against Candida albicans ATCC 10231; assay type: cell-based; conditions: BEAS-2B cells, read-out: Selectivity Index; method in brief: as §4
# [32] = Selectivity index, ratio of EC50 for toxicity in human A549 cells to MIC50 for antifungal activity against Candida krusei ATCC 6258; assay type: cell-based; conditions: read-out: Selectivity Index; method in brief: as §4
# [33] = Selectivity index, ratio of EC50 for toxicity in human BEAS2B cells to MIC50 for antifungal activity against Candida krusei ATCC 6258; assay type: cell-based; conditions: BEAS-2B cells, read-out: Selectivity Index; method in brief: as §4
# [34] = Selectivity index, ratio of EC50 for toxicity in human A549 cells to MIC50 for antifungal activity against Aspergillus flavus ATCC MYA-3631; assay type: cell-based; conditions: read-out: Selectivity Index; method in brief: as §4
# [35] = Selectivity index, ratio of EC50 for toxicity in human BEAS2B cells to MIC50 for antifungal activity against Aspergillus flavus ATCC MYA-3631; assay type: cell-based; conditions: read-out: Selectivity Index; method in brief: as §4
# [36] = Selectivity index, ratio of EC50 for toxicity in human A549 cells to MIC50 for antifungal activity against Aspergillus nidulans ATCC 38163; assay type: cell-based; conditions: read-out: Selectivity Index; method in brief: as §4
# [37] = Selectivity index, ratio of EC50 for toxicity in human BEAS2B cells to MIC50 for antifungal activity against Aspergillus nidulans ATCC 38163; assay type: cell-based; conditions: read-out: Selectivity Index; method in brief: as §4
# [38] = Selectivity index, ratio of EC50 for toxicity in human A549 cells to MIC50 for antifungal activity against Aspergillus terreus ATCC MYA-3633; assay type: cell-based; conditions: read-out: Selectivity Index; method in brief: as §4
# [39] = Selectivity index, ratio of EC50 for toxicity in human BEAS2B cells to MIC50 for antifungal activity against Aspergillus terreus ATCC MYA-3633; assay type: cell-based; conditions: read-out: Selectivity Index; method in brief: as §4
smiles,measurement,setting,value
CC[C@@H]([C@H](C)O)n1ncn(-c2ccc(N3CCN(c4ccc(OC[C@@H]5CO[C@@](Cn6cncn6)(c6ccc(F)cc6F)C5)cc4)CC3)cc2)c1=O [POSACONAZOLE],MIC50,[1],0.71 µM
same,MIC50,[2],> 89.2 µM
same,MIC50,[3],11.1 µM
same,MIC50,[4],44.7 µM
same,MIC50,[5],44.7 µM
same,MIC50,[6],22.3 µM
same,MIC50,[7],22.3 µM
same,MIC50,[8],0.17 µM
same,MIC50,[9],0.09 µM
same,MIC50,[10],< 0.04 µM
same,MIC50,[11],0.34 µM
same,MIC50,[12],0.28 µM
same,MIC50,[13],0.68 µM
same,EC50 at 24 h,[14],37 µg/mL
same,EC50 at 24 h,[15],26 µg/mL
same,selectivity ratio,[16],0.4
same,selectivity ratio,[17],1
same,selectivity ratio,[18],5
same,selectivity ratio,[19],3
same,selectivity ratio,[20],1
same,selectivity ratio,[21],1
same,selectivity ratio,[22],1
same,selectivity ratio,[23],1
same,selectivity ratio,[24],2
same,selectivity ratio,[25],2
same,selectivity ratio,[26],2
same,selectivity ratio,[27],2
same,selectivity ratio,[28],308
same,selectivity ratio,[29],217
same,selectivity ratio,[30],74
same,selectivity ratio,[31],52
same,selectivity ratio,[32],617 to 1230
same,selectivity ratio,[33],433 to 867
same,selectivity ratio,[34],154
same,selectivity ratio,[35],108
same,selectivity ratio,[36],190
same,selectivity ratio,[37],133
same,selectivity ratio,[38],77
same,selectivity ratio,[39],54
